We go through 9 compounds from ChEMBL document CHEMBL1129495, “Highly selective bradykinin agonists and antagonists with replacement of proline residues by N-methyl-D- and L-phenylalanine” (J Med Chem, 1996).

As a reminder, the IC50 is the concentration needed to halve the response being measured.

Square brackets hold non-standard residues; d marks the D form. Peptide text beside a SMILES is read from it.

A short description of test [1]: Inhibitory activity against low affinity binding site of Bradykinin receptor in guinea pig ileum. The conditions noted are these: Cavia porcellus. The format is tissue-based. The procedure, abridged:
(§1)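 Fresh rat myometrial or guinea pig ileum membranes (0.3–0.5 mg protein) incubated 30 min at 4 °C with 0.05 nM [3H]BK and increasing peptide concentrations. Buffer: 25 mM TES pH 6.8, 1 µM captopril, 1 mM DTE, bacitracin, BSA. Samples filtered on PEI-treated GF/C and counted. High- and low-affinity IC50s from Tobler–Engel analysis; duplicates.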

For test [2], the species on record is Cavia porcellus. Description: Antagonistic activity was evaluated in Guinea pig lung strip assay. The format is functional. Also noted: scale not given: the % may be the effect or the level left. The procedure, abridged:
(§2)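 Lower-lobe lung strips (2–3 mm) from guinea pigs (400–600 g) in Krebs–Henseleit at 37 °C under 1 g load, with isometric tension recorded. After 1 h equilibration, peptide was given 5 min before an ED50 dose of BK. Cumulative BK curves covered 0.01–10 µM. pA2 by the van Rossum method.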

Test [3] is described as follows: Inhibitory activity against high affinity binding site of Bradykinin receptor in rat uterus membrane was reported. In kind it is cell membranes. The procedure, abridged:
as §1

Test [4] is filed under the species Cavia porcellus. In words: (§3) Antagonistic activity was evaluated in Guinea pig ileum assay. In kind it is functional. Details: scale not given: the % may be the effect or the level left. The procedure, abridged: (§4)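 Guinea pig terminal ileum in Tyrode at 37 °C under 0.5 g tension, isotonic recording. Analog added 5 min before a cumulative BK dose–response curve (maximum at 0.3 µM BK). pA2 is the negative log of the antagonist concentration that reduces the effect of a double BK dose to that of a single dose. Means of 3–7 determinations.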

Test [5] in a line: Inhibitory activity against low affinity binding site of Bradykinin receptor in rat uterus membrane was reported. In kind it is cell membranes. The method, boiled down:
as §1

Test [6] is filed under the species Rattus norvegicus. Description: Agonistic activity was evaluated in Estrus Rat Uterus Assay. The format is functional. The method, boiled down:
(§5)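 Uteri from female Wistar rats (180–200 g) given diethylstilbestrol 100 µg/kg sc 16 h before use. Distal horns held in de Jalon solution at 28 °C under 0.5 g resting tension, with isotonic contractions recorded. BK was dosed every 4 min and left in the bath 45 s. Agonist activity by Schild 4-point method, expressed as percent of BK activity.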

The species named for test [7] is Rattus norvegicus. In words: Agonistic activity against selectivity for smooth muscle contraction in rat uterus. The format is functional, Muscle tissue. The procedure, abridged: as §5
The species entered for test [8] is Cavia porcellus. Description: Agonistic activity against selectivity for smooth muscle contraction in guinea pig ileum. The format is functional, Muscle tissue. The procedure, abridged: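 Isolated terminal ileum (1.5 cm) from guinea pigs fasted 16 h, in Tyrode at 37 °C. Isotonic contractions recorded under 0.5 g resting tension. Agonist activity measured by Schild 4-point method against BK doses of 1 and 2 nM, expressed as percent of BK activity.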

The species named for test [9] is Cavia porcellus. In words: Compound was tested for agonist activity for contraction of guinea pig ileum; the negative logarithm of ED50 (pD2) was estimated.
Test [10] can be described thus: Selectivity for rat uterus is expressed as the ratio RUT/GPI. In kind it is functional. The procedure, abridged: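 Ratio of agonist activity (percent of BK) in estrus rat uterus to that in guinea pig ileum, both from isotonic contraction assays using the Schild 4-point method.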
Test [11] is described as follows: Inhibitory activity against high affinity binding site of Bradykinin receptor in guinea pig ileum was reported. The format is tissue-based. The conditions noted are these: Cavia porcellus. The method, boiled down:
as §1

For test [12], the species on record is Rattus norvegicus. In words: Compound was tested for agonist activity for contraction of rat uterus, the negative logarithm of ED50 (pD2) was estimated.
A short description of test [13]: Inhibitory activity against low binding affinity binding site of Bradykinin receptor in guinea pig ileum was reported. The format is tissue-based, Cavia porcellus. The procedure, abridged:
as §1

A short description of test [14]: Inhibitory activity against low binding affinity binding site of Bradykinin receptor in rat uterus membrane was reported. The format is cell membranes. The method, boiled down: as §1
A short description of test [15]: Inhibitory activity against high binding affinity binding site of Bradykinin receptor in rat uterus membrane was reported. In kind it is cell membranes. The method, boiled down:
as §1

Test [16] is filed under the species Cavia porcellus. The description is as §3. In kind it is functional, organism-based. The following applies: read-out: pA2 (converted). The procedure, abridged:
as §4

Test [17] is filed under the species Cavia porcellus. In words: Antagonistic activity expressed as pA2 in Guinea pig lung strip assay. In kind it is functional. The following applies: read-out: pA2 (converted). The procedure, abridged: as §2

With `CN(C(=O)[C@@H]1CCCN1C(=O)[C@@H](N)CCCN=C(N)N)[C@H](Cc1ccccc1)C(=O)NCC(=O)N[C@@H](Cc1ccccc1)C(=O)N[C@@H](CO)C(=O)N1CCC[C@H]1C(=O)N[C@@H](Cc1ccccc1)C(=O)N[C@@H](CCCN=C(N)N)C(=O)O`, the half-maximal inhibitory concentration (IC50) in test [1] stood at 1400 nM; in test [3] it was 0.3 nM; in test [5] it was 57 nM. For the same compound, the Activity was found to be 0.03% in the test filed under Cavia porcellus [2], 0.03% in the test listed under Cavia porcellus [4] and 0.02% in the test filed under Rattus norvegicus [6].

As for H-RPPGFSPFR-OH [BRADYKININ], the Activity in the test listed under Rattus norvegicus [7], in the test filed under Cavia porcellus [8], in the test listed under Cavia porcellus [2], in the test filed under Cavia porcellus [4] and in the test listed under Rattus norvegicus [6] was 100% in each case. In addition, the pD2 is listed as 7.4 in the test filed under Cavia porcellus [9] and 7.9 in the test filed under Rattus norvegicus [12]. The Ratio in [10] came out at 1. Further, the IC50 in [1] was 1.75 nM; in test [11], 0.01 nM; in test [3] it was 0.01 nM; in test [5], 1 nM.

Turning to `CN(C(=O)[C@H](CO)NC(=O)[C@H](Cc1cccs1)NC(=O)CNC(=O)[C@@H]1CC(O)CN1C(=O)[C@@H]1CCCN1C(=O)[C@@H](N)CCCN=C(N)N)[C@H](Cc1ccccc1)C(=O)N[C@@H](Cc1ccccc1)C(=O)N[C@@H](CCCN=C(N)N)C(=O)O` (stereo partly drawn), the figures for the 50% inhibitory concentration (IC50) in test [13], in test [14] and in test [15] were 29 nM, 65 nM and 0.49 nM, respectively. Besides, the Ratio in test [10] is recorded as 4000. Also, the Activity in the test listed under Cavia porcellus [2] is 0.04%; in the test filed under Cavia porcellus [4] it was 0.02%; in the test listed under Rattus norvegicus [6], 89%.

As to `NC(N)=NCCC[C@H](NC(=O)[C@H](Cc1ccccc1)NC(=O)[C@@H](Cc1ccccc1)NC(=O)[C@H](CO)NC(=O)[C@H](Cc1ccccc1)NC(=O)CNC(=O)[C@@H]1CCCN1C(=O)[C@@H]1CCCN1C(=O)[C@@H](N)CCCN=C(N)N)C(=O)O` (H-RPPGFS[dF]FR-OH), the 50% inhibitory concentration (IC50) in [13] came out at 14 nM; in [14], 3.5 nM; in test [15], 6.6 nM. In addition, the Activity in the test listed under Cavia porcellus [2] was 0.9%; in the test filed under Rattus norvegicus [6], 1.7%. For the same compound, the Kb in the test filed under Cavia porcellus [16] is 2750 nM.

Turning to `CN(C(=O)[C@@H](N)CCCN=C(N)N)[C@H](Cc1ccccc1)C(=O)N1CCC[C@H]1C(=O)NCC(=O)N[C@@H](Cc1ccccc1)C(=O)N[C@@H](CO)C(=O)N1CCC[C@H]1C(=O)N[C@@H](Cc1ccccc1)C(=O)N[C@@H](CCCN=C(N)N)C(=O)O`, the IC50 in [1] was 3780 nM; in [11], 57 nM; in [5], 100 nM. The Activity in the test listed under Cavia porcellus [2] is 0.05%; in the test filed under Cavia porcellus [4], 0.15%; in the test filed under Rattus norvegicus [6] it was 0.15%.

On to `CN(C(=O)[C@H](CO)NC(=O)[C@H](Cc1ccccc1)NC(=O)CNC(=O)[C@@H]1CCCN1C(=O)[C@@H]1CCCN1C(=O)[C@@H](N)CCCN=C(N)N)[C@H](Cc1ccccc1)C(=O)N[C@@H](Cc1ccccc1)C(=O)N[C@@H](CCCN=C(N)N)C(=O)O`, for which the Ratio in test [10] is 300. Besides, the 50% inhibitory concentration (IC50) came to 132 nM in test [1], 1 nM in test [11], 0.11 nM in [3] and 4.8 nM in test [5]. The values for the Activity in the test listed under Cavia porcellus [2], in the test filed under Cavia porcellus [4] and in the test listed under Rattus norvegicus [6] were 1.4%, 0.04% and 136%, respectively.

In the case of `CN(C(=O)[C@@H]1CCCN1C(=O)[C@@H](N)CCCN=C(N)N)[C@@H](Cc1ccccc1)C(=O)NCC(=O)N[C@@H](Cc1ccccc1)C(=O)N[C@@H](CO)C(=O)N1CCC[C@H]1C(=O)N[C@@H](Cc1ccccc1)C(=O)N[C@@H](CCCN=C(N)N)C(=O)O`, the half-maximal inhibitory concentration (IC50) was 8000 nM in [1], 2.6 nM in test [11], 0.2 nM in test [3] and 375 nM in [5]. Further, the Activity in the test filed under Cavia porcellus [2] stood at 0.03%; in the test filed under Cavia porcellus [4] it was 0.05%; in the test filed under Rattus norvegicus [6] it was 0.03%.

Turning to `CN(C(=O)[C@H](CO)NC(=O)[C@H](Cc1ccccc1)NC(=O)CNC(=O)[C@@H]1C[C@@H](O)CN1C(=O)[C@@H]1CCCN1C(=O)[C@H](CCCN=C(N)N)NC(=O)[C@H](N)CCCN=C(N)N)[C@H](Cc1ccccc1)C(=O)N(C)[C@@H](Cc1ccccc1)C(=O)N[C@@H](CCCN=C(N)N)C(=O)O`, the IC50 stood at 33 nM in test [1], 0.33 nM in test [3] and 18 nM in test [5].

Turning to `CN(C(=O)[C@@H](N)CCCN=C(N)N)[C@@H](Cc1ccccc1)C(=O)N1CCC[C@H]1C(=O)NCC(=O)N[C@@H](Cc1ccccc1)C(=O)N[C@@H](CO)C(=O)N1CCC[C@H]1C(=O)N[C@@H](Cc1ccccc1)C(=O)N[C@@H](CCCN=C(N)N)C(=O)O`, the IC50 was 25 nM in test [1], 1 nM in [11], 3.5 nM in test [3] and 232 nM in [5]. The Activity in the test filed under Cavia porcellus [2] was determined as 1.4%; in the test filed under Cavia porcellus [4], 4%; in the test filed under Rattus norvegicus [6], 35%. Also, in the test listed under Cavia porcellus [17], the Kb was 2570 nM.
